Format in all cases: cell-based
Series [1] relates to Staphylococcus aureus. Description: MIC by tube dilution method. The following applies: observed, S. aureus, 37 °C 24 h.
In series [2] the test system is Bacillus subtilis. Put plainly: MIC by tube dilution method. The following applies: observed, B. subtilis, 37 °C 24 h. The gist of the method: (§1)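 Test compound is diluted in double strength nutrient broth (I.P.) by tube dilution, with ciprofloxacin as reference. Samples incubated at 37 °C for 24 h. MIC is the lowest concentration inhibiting microbial growth, transformed into pMIC for analysis.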

Series [3] deals with Escherichia coli. Put plainly: MIC by tube dilution method. Particulars: observed, E. coli, 37 °C 24 h. The gist of the method: as §1
Series [4] relates to Candida albicans. Put plainly: MIC by tube dilution method. Particulars: observed, C. albicans, 37 °C 48 h.
Series [5] relates to Aspergillus niger. Description: MIC by tube dilution method. The following applies: observed, A. niger, 25 °C 7 d.
Series [6] has as its system S. aureus, B. subtilis and E. coli. Put plainly: Average antibacterial activity. The following applies: average antibacterial activity (pMICsa + pMICbs + pMICec)/3.
Series [7] concerns C. albicans and A. niger. Description: Average antifungal activity. Particulars: average antifungal activity (pMICca + pMICan)/2.
Series [8] relates to S. aureus, B. subtilis, E. coli, C. albicans and A. niger. Description: Average antimicrobial activity. The following applies: mean of five pMIC values.
For series [9], the system named is Feline Herpes virus. Description: organism not typed. The following applies: CRFK, read-out: EC50 Feline Corona Virus.
For series [10], the system named is Para-influenza-3 virus. Description: organism not typed. The following applies: Vero, read-out: EC50 Para-influenza-3 virus.
For series [11], the system named is Reovirus-1. Description: organism not typed. The following applies: Vero, read-out: EC50 Reovirus-1.
Series [12] concerns Sindbis virus. Description: microbe, parasite or virus in culture. Particulars: Vero, read-out: EC50 Sindbis virus.
The subject of series [13] is HEL cells. Put plainly: Cytotoxicity in uninfected cell cultures. Particulars: microscopically detectable alteration of cell morphology. Summed up:
(§2)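 Uninfected cell cultures are exposed to serial dilutions of test compound in parallel with the virus cytopathicity assays. Cells are examined microscopically. Minimum cytotoxic concentration is the lowest concentration causing a microscopically detectable alteration of normal cell morphology.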

In series [14] the test system is HeLa cells. Description: Cytotoxicity in uninfected cell cultures. The following applies: cell morphology. Summed up: as §2
Series [15] deals with Vero cells. Put plainly: Cytotoxicity in uninfected cell cultures. Particulars: cell morphology. Summed up: as §2
For series [16], the system named is Herpes simplex virus-1 (KOS). Description: microbe, parasite or virus in culture. The following applies: Human alphaherpesvirus 1, HEL, read-out: EC50 Herpes simplex virus-1 (KOS).
In series [17] the test system is Herpes simplex virus-2 (G). Put plainly: microbe, parasite or virus in culture. Particulars: Human alphaherpesvirus 2, HEL, read-out: EC50 Herpes simplex virus-2 (G).
In series [18] the test system is Vaccinia virus. Put plainly: microbe, parasite or virus in culture. Particulars: Orthopoxvirus vaccinia, HEL, read-out: EC50 Vaccinia virus.
For series [19], the system named is Vesicular stomatitis virus. Put plainly: microbe, parasite or virus in culture. The following applies: HEL, read-out: EC50 Vesicular stomatitis virus.
Series [20] concerns S. aureus. Put plainly: Minimum bactericidal concentration. The following applies: static when MBC 3-fold higher than MIC.
The subject of series [21] is B. subtilis. Description: Minimum bactericidal concentration. The following applies: static when MBC 3-fold higher than MIC.

A value given as a limit tells only on which side of the number the result lay.

The term EC50 denotes the concentration at which the effect is half-maximal. Turning to `Cc1ccc(S(=O)(=O)n2c(-c3ccc(S(=O)(=O)O)cc3)nc3ccccc32)cc1` [Compound 20], the pMICsa in [1] is recorded as 1.84. Besides, in series [2], the pMICbs came out at 1.84. The same molecule gave a pMICec in series [3] of 1.54. The same molecule had a pMICca in series [4] of 1.54. In series [5], this molecule came in with a pMICan of 1.23. Besides, in series [6], the pMICab is recorded as 1.74. Also, the pMICaf in [7] stood at 1.39. In series [8], the pMICam was 1.60. Besides, the EC50 in series [9], in [10], in [11] and in series [12] was over 100 mg/L in each case. Also, the Minimum cytotoxic concentration in series [13] and in series [15] was over 100 µg/mL in each case. Besides, in [14], the “Cytotoxicity Minimum cytotoxic concentration” value was over 100 µg/mL.

With `Nc1ccn(C[C@@H](CO)OCP(=O)(O)O)c(=O)n1` [Cidofovir], the concentration for a half-maximal effect (EC50) is 0.4 µM in series [16], 0.2 µM in series [17], over 250 µM in [18] and over 250 µM in [19].

Regarding `O=c1[nH]c(=O)n([C@H]2C[C@H](O)[C@@H](CO)O2)cc1/C=C/Br` [Brivudin], the figures for the EC50 in series [18] and in series [19] were 112 µM and over 250 µM, respectively.

For `Nc1nc(O)c2ncn(COC(CO)CO)c2n1` [Ganciclovir], the concentration for a half-maximal effect (EC50) in series [16] is 0.03 µM; in series [17] it was 0.03 µM; in [18] it was over 100 µM; in [19] it was over 100 µM. This molecule also displayed a Minimum cytotoxic concentration in series [13] of over 100 µM.

The molecule `Cc1ccccc1C(=O)n1c(-c2ccc(S(=O)(=O)O)cc2)nc2ccccc21` [Compound 10] displayed a pMICsa in [1] of 2.10. Also, the pMICbs in series [2] came to 2.10. The pMICec in series [3] was 2.10. Also, in series [4], the pMICca is 1.50. For the same molecule, the pMICan in [5] is 1.20. In addition, in series [6], the pMICab is 2.10. Also, the pMICaf in series [7] is given as 1.35. In addition, the pMICam in series [8] was found to be 1.80. For the same molecule, the “bacteriostatic/bactericidal action against S. aureus” value in [20] was “active bacteriocidal agents”. Besides, the EC50 in series [9], in [10] and in series [11] was over 100 mg/L throughout. Further, the Minimum cytotoxic concentration in series [13] and in series [15] was over 100 µg/mL each time. Besides, the “Cytotoxicity Minimum cytotoxic concentration” value in series [14] is over 100 µg/mL.

As for `NC(=O)c1ncn([C@@H]2O[C@H](CO)[C@@H](O)[C@H]2O)n1` [Ribavirin], the EC50 is 1 µM in series [16]; 2 µM in [17]; 10 µM in series [18]; over 250 µM in series [19]; 95 µM in [10]; over 250 µM in series [12]. Also, the Minimum cytotoxic concentration in [13] and in series [15] was over 250 µM throughout. Besides, in [14], the “Cytotoxicity Minimum cytotoxic concentration” value is over 250 µM.

Consider `Cc1ccc(C(=O)n2c(-c3ccc(S(=O)(=O)O)cc3)nc3ccccc32)cc1` [Compound 11], for which the pMICsa in series [1] was determined as 2.10. In addition, the pMICbs in series [2] was 1.95. In [3], this molecule showed a pMICec of 2.10. In series [4], this molecule had a pMICca of 1.50. In addition, the pMICan in series [5] is 0.89. Moreover, in series [6], the pMICab was 2.05. Moreover, the pMICaf in series [7] came to 1.20. Also, the pMICam in series [8] stood at 1.71. Also, the “bacteriostatic/bactericidal action against B. subtilis” value in [21] is given as “active bacteriocidal agents”. For the same molecule, the half-maximal effective concentration (EC50) in [9], in [10] and in series [11] was over 100 mg/L throughout. For the same molecule, the Minimum cytotoxic concentration in [13] and in [15] was over 100 µg/mL throughout. The “Cytotoxicity Minimum cytotoxic concentration” value in [14] is over 100 µg/mL.

In series [1], `O=C(c1ccccc1O)n1c(-c2ccc(S(=O)(=O)O)cc2)nc2ccccc21` [Compound 16] registered a pMICsa of 2.10. The pMICbs in [2] is 2.10. Further, the pMICec in [3] was 2.26. In addition, the pMICca in series [4] came to 1.50. Moreover, the pMICan in series [5] amounted to 1.50. Moreover, the pMICab in [6] was 2.15. In [7], the pMICaf stood at 1.50. This molecule also had a pMICam in [8] of 1.89. Also, the EC50 in series [9], in [10] and in series [11] was over 100 mg/L each time. Moreover, the Minimum cytotoxic concentration in [13] and in series [15] was over 100 µg/mL throughout. For the same molecule, the “Cytotoxicity Minimum cytotoxic concentration” value in series [14] was over 100 µg/mL.

`O=C(c1ccc(Cl)cc1)n1c(-c2ccc(S(=O)(=O)O)cc2)nc2ccccc21` [Compound 5] came in with a pMICsa in [1] of 2.12. Moreover, the pMICbs in [2] is given as 2.13. In addition, the pMICec in [3] was 2.42. In [4], this molecule had a pMICca of 1.52. The molecule also displayed a pMICan in series [5] of 1.22. Moreover, in series [6], the pMICab was 2.22. Further, the pMICaf in [7] came out at 1.37. The molecule also came in with a pMICam in series [8] of 1.88. Moreover, the EC50 in series [9], in series [10] and in [11] was over 100 mg/L throughout. Besides, the Minimum cytotoxic concentration in series [13] and in [15] was over 100 µg/mL in each case. Besides, the “Cytotoxicity Minimum cytotoxic concentration” value in series [14] was over 100 µg/mL.

`COc1ccc(C(=O)n2c(-c3ccc(S(=O)(=O)O)cc3)nc3ccccc32)cc1` [Compound 8] displayed a pMICsa in series [1] of 2.12. In [2], this molecule displayed a pMICbs of 2.12. This molecule came in with a pMICec in series [3] of 2.12. In series [4], this molecule displayed a pMICca of 1.51. Also, the pMICan in series [5] is recorded as 1.21. For the same molecule, in [6], the pMICab is 2.12. The pMICaf in [7] came out at 1.36. Further, in [8], the pMICam came out at 1.82. For the same molecule, the EC50 in series [9], in series [10] and in series [11] was over 100 mg/L each time. In addition, the Minimum cytotoxic concentration in [13] and in series [15] was over 100 µg/mL in each case. Also, the “Cytotoxicity Minimum cytotoxic concentration” value in series [14] is over 100 µg/mL.

In series [1], `C/C=C/C(=O)n1c(-c2ccc(S(=O)(=O)O)cc2)nc2ccccc21` [Compound 12] showed a pMICsa of 1.85. This molecule also came in with a pMICbs in series [2] of 1.85. In addition, the pMICec in series [3] stood at 1.85. Further, in series [4], the pMICca worked out at 1.44. In addition, the pMICan in [5] came to 0.84. Moreover, the pMICab in series [6] amounted to 1.85. Also, the pMICaf in series [7] is listed as 1.14. Further, in series [8], the pMICam was 1.57. Further, the EC50 in series [9], in series [10] and in series [11] was over 100 mg/L each time. Further, the Minimum cytotoxic concentration in series [13] and in series [15] was over 100 µg/mL throughout. The “Cytotoxicity Minimum cytotoxic concentration” value in series [14] was over 100 µg/mL.

`O=C(c1ccc(O)cc1O)n1c(-c2ccc(S(=O)(=O)O)cc2)nc2ccccc21` [Compound 7]: the pMICsa in series [1] came to 2.12. In series [2], this molecule yielded a pMICbs of 2.42. This molecule also returned a pMICec in series [3] of 2.42. The pMICca in [4] is 1.52. This molecule registered a pMICan in series [5] of 1.22. Also, the pMICab in series [6] is 2.32. For the same molecule, the pMICaf in series [7] is given as 1.37. Besides, in series [8], the pMICam turned out to be 1.94. Moreover, the EC50 in series [9], in series [10] and in [11] was over 100 mg/L each time. The Minimum cytotoxic concentration was 100 µg/mL in series [13] and over 100 µg/mL in series [15]. Also, the “Cytotoxicity Minimum cytotoxic concentration” value in series [14] was over 100 µg/mL.
